Screening data (PubChem BioAssay)
Sampled rows, rich in hits. Any-hit rate of the full collection: about 3.2%.
MEKK2wt PB1 HTS – raises or lowers MEK5 binding to wildtype human MEKK2 PB1 domain; binding response (% of control), % at 10 µM; 290,000 tested, 1.1% active; AID 1531; Q9Y2U5; bead flow cytometry, Alexa488-MEK5 binding to MEKK2 WT; actives lie on both sides; in the data active = binding response below about 67% or above about 130%
MEKK3 PB1 HTS – MEKK3-MEK5 PB1 interaction, increase or decrease; 290,000 tested, 1.4% active; Q99759; AID 1529; binding response (% of control), % at 10 µM; bead-based flow cytometry, Alexa488-MEK5 binding to MEKK3; actives lie on both sides; 0 = blocked by unlabeled MEK5, 100 = vehicle;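 active = binding response more than 3 SD above or below the average of its plate-row segment, actives on both sides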;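 also: Alexa488 bead fluorescence after subtracting the streptavidin-only scavenger bead signal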
MEKK2mut PB1 HTS – signal of MEK5 binding to mutant human MEKK2 PB1 domain; AID 1530; 290,000 tested, 0.35% active; bead flow cytometry, Alexa488-MEK5 binding to MEKK2 mutant; percent response, % at 10 µM; in the data active = percent response above about 24%, passing the limit was not always enough
Apaf-1 inh – blocks human Apaf-1 apoptosome activity | O14727 | reconstituted apoptosome caspase-3 activity, DEVD-Rh110 fluorescence | inhibition, % at 20 µM | 330,000 tested, 0.71% active; active = inhibition of at least 40% at 20 µM;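 also: plate controls were DMSO wells for no effect and DEVD-CHO caspase inhibitor wells for full effect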
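Material: reconstituted apoptosome with Apaf-1, cytochrome c, caspase-9, procaspase-3, dATP; medium: pH 7.5 Hepes buffer with CHAPS, BSA, DTT; also added: cytochrome c and DEVD-Rh110 substrate; timing: 30 min plus 50 min, RT; signal: Rh110 fluorescence intensity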
UBC13 inh – inhibitors of human UBC13 polyubiquitin chain formation; TR-FRET; 330,000 tested, 0.47% active; inhibition, % at 20 µM; P61088; in the data active = inhibition above about 45%, passing the limit was not always enough
Pemphigus Ab inh – human desmoglein-3 autoantibody binding inhibition; 310,000 tested, 0.48% active; DSG3-coupled beads, scFv-anti-DSG3-GFP binding, flow cytometry; stronger effect = lower value; AID 588358; P32926; binding (percent of control), % at 10 µM;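 active = binding more than 3 SD below its plate's average and above zero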;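 also: hits lower antibody fragment binding to DSG3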
MEKK2wt confirm – raises or lowers MEK5 binding to wildtype human MEKK2, retest | shares compounds with MEKK3 PB1 HTS | bead flow cytometry, Alexa488-MEK5 binding to MEKK2 WT; actives lie on both sides | binding response (% of control), % at 10 µM | 5,900 tested, 2.4% active | AID 1892; in the data active = binding response below about 16% or above about 210%; inactive = in between
MEKK2mut-MEK5 – signal of MEK5 binding to mutant human MEKK2, retest | shares compounds with MEKK3 PB1 HTS | bead flow cytometry, Alexa488-MEK5 binding to MEKK2 mutant | percent response, % at 10 µM | 5,900 tested, 2% active | AID 1893; in the data active = percent response mostly above about 71%, no sharp cut-off; inactive = mostly below about 38%;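 also: higher means compound restores mutant binding toward wildtype level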
MEKK3-MEK5 inh – MEKK3-MEK5 PB1 inhibition, single concentration confirmation | shares compounds with MEKK3 PB1 HTS | bead flow cytometry, Alexa488-MEK5 binding to MEKK3; stronger effect = lower value | binding response (% of control), % at 10 µM | 5,900 tested, 1.8% active | AID 1894;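 active = binding response below 72% of control, or above a set upper limit, though filed actives all read lower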;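 also: 100% = DMSO only wells and 0% = binding blocked by excess unlabeled MEK5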
* hit, by the source's call; . = no result given; [ ] = remark or other dose.

SMILES | MEKK2wt PB1 HTS | MEKK3 PB1 HTS | MEKK2mut PB1 HTS | Apaf-1 inh | UBC13 inh | Pemphigus Ab inh | MEKK2wt confirm | MEKK2mut-MEK5 | MEKK3-MEK5 inh
CCOC(=O)Nc1cc(Br)c2c(c1)OCCO2 | -4.0*[inhibitor] | 0.0*[inhibitor] | -20.0 | 7.0 | 0.8 | 90.2 | 103.0 | 1.0 | 104.0
CC(C)(C)OC(=O)N1CCC(c2cc(=O)n3[nH]cc(C(=O)Nc4ccc(F)c(Cl)c4)c3n2)CC1 | 97.0 | 129.0* | 19.0 | 35.7 | -18.8 | 99.4 | 97.0 | -1.0 | 101.0
COc1ccc(C(O)(C(=O)NNc2ccc(C)cc2)c2cccs2)cc1 (stereo not drawn) | 115.0 | 122.0* | 5.0 | 12.7 | -8.1 | 103.8 | 101.0 | -1.0 | 106.0
Cc1nnc(SCC(=O)NNC(=O)c2ccc(Br)cc2)n1C | 717.0* | 123.0 | 557.0* | 9.1 | 3.1 | 105.0 | 103.0 | 0.0 | 100.0
COC(=O)[C@H]1C[C@@]2(O)CN(S(=O)(=O)c3ccc(C)cc3)C[C@@]2(OC(=O)NC2CCCC2)C[C@H]1C(=O)OC | . | . | . | . | . | 109.7 | . | . | .
S=C1CC2CCCC(C2)N1 (stereo not drawn) | . | . | . | . | . | 87.9 | . | . | .
O=C(CN1C(=O)NC2(CCOc3ccccc32)C1=O)NCc1ccccc1 (stereo not drawn) | . | . | . | -3.9 | 1.5 | 94.6 | . | . | .
CCOc1cc(CNCCO)cc(Br)c1OCc1ccccc1Cl | 142.0* | 102.0 | 12.0 | 12.0 | 42.6 | 105.6 | 148.0 | 33.0 | 104.0
COC(=O)C1=CCCCC(O)=C1C(=O)OC | . | . | . | . | . | 103.2 | . | . | .
c1csc(CNc2ccc3c(c2)OCCO3)c1 | 98.0 | 131.0* | -1.0 | . | . | 102.0 | 93.0 | -6.0 | 94.0
CCOc1ccc(S(=O)(=O)N(C)c2ccc(OCC(=O)N3c4ccc(C)cc4C4CN(C)CCC43)cc2)cc1 (stereo not drawn) | 140.0* | 108.0 | 37.0 | 1.6 | -2.2 | 102.2 | 127.0 | 15.0 | 101.0
CCN(C1CCCCC1)S(=O)(=O)CCNC(=O)c1ccccc1 | . | . | . | 2.1 | -5.9 | 117.2 | . | . | .
O=C(Nc1ccccc1)Oc1cccc(Br)c1 | 100.0 | 99.0 | -1.0 | -27.0 | 4.0 | 114.4 | . | . | .
Cc1cccc(C(C)C)c1NC(=O)COC(=O)CCN1C(=O)C2CC=CCC2C1=O (stereo not drawn) | 112.0 | 111.0 | 10.0 | 6.8 | 1.0 | 104.9 | . | . | .
CC1CN(C(=O)CSc2nnc(-c3cccs3)n2N)CC(C)O1 (stereo not drawn) | . | . | . | -3.4 | -1.8 | 91.2 | . | . | .
CS(=O)(=O)N1N=C(c2cccs2)CC1c1ccccc1F (stereo not drawn) | -4.0*[inhibitor] | 99.0 | 3.0 | 3.7 | 2.7 | 98.9 | 102.0 | 6.0 | 105.0
CC(=O)Nc1nonc1NC(C)=O | 3.0*[inhibitor] | 2.0*[inhibitor] | -15.0 | -2.0 | -2.3 | . | 100.0 | 0.0 | 104.0
O=C1NCCCC1C(=O)N1CCN(C(c2ccccc2)c2ccccc2)CC1 (stereo not drawn) | 98.0 | 82.0*[inhibitor] | -9.0 | -9.7 | -3.3 | 121.3 | 103.0 | 7.0 | 108.0
Cc1cc(C(=O)NC(C)C2CCCO2)c(C)o1 (stereo not drawn) | 106.0 | 101.0 | 4.0 | -12.6 | 5.2 | 117.8 | . | . | .
Cc1noc(NC(=O)c2cccc(Cl)c2Cl)c1C#N | 85.0 | 73.0*[inhibitor] | -2.0 | -4.8 | 5.8 | 94.3 | 100.0 | 1.0 | 101.0
CN(C)S(=O)(=O)NC(=O)C1=C(N2CCCC2)COC1=O | . | . | . | 2.9 | -22.4 | 106.1 | . | . | .
Fc1cccc(Cl)c1Cn1nnc2c(NCc3ccncc3)ncnc21 | 82.0 | 104.0 | 63.0* | -20.5 | -7.7 | 117.6 | 104.0 | -4.0 | 95.0
